The source made the active and inactive calls. No cut-off for these calls is given here.
Legend:
[1] = target: Aminodeoxychorismate synthase component 1 PabB (Escherichia coli K-12) (UniProt P05041); assay: Competitive inhibition of Escherichia coli K12 ADCS by double reciprocal plot in presence of cofactor Mg2+
[2] = target: T1, Anthranilate synthase component 1 (Salmonella typhimurium (strain LT2 / SGSC1412 / ATCC 700720), UniProt P00898); assay: Inhibition of Salmonella Typhimurium anthranilate synthase trpE:trpD […] coexpressing stop codon in trpD gene for encoding aminotransferase activity by spectrophotometry for enzyme-inhibitor complex; design: species or system Salmonella enterica subsp. enterica serovar Typhimurium
T1 sequence (P00898 whole entry): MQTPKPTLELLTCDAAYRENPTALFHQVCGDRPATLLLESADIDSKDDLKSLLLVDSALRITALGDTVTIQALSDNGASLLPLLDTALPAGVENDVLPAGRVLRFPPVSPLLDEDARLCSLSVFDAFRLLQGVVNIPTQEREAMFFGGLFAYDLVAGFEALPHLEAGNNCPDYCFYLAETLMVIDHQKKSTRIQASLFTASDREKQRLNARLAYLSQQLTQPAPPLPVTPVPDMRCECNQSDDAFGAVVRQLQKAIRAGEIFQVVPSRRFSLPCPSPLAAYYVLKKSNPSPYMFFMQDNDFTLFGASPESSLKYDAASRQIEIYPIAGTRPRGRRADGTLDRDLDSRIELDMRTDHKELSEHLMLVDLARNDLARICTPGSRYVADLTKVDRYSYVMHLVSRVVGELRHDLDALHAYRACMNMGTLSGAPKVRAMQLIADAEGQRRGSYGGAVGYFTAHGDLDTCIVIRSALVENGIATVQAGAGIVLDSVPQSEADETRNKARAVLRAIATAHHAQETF

[3] = target: T2, Isochorismate synthase EntC (Escherichia coli K-12, UniProt P0AEJ2); assay: Inhibition of Escherichia coli K12 IS expressed in Escherichia coli BL21(DE3) by spectrophotometry
T2 sequence (P0AEJ2 whole entry): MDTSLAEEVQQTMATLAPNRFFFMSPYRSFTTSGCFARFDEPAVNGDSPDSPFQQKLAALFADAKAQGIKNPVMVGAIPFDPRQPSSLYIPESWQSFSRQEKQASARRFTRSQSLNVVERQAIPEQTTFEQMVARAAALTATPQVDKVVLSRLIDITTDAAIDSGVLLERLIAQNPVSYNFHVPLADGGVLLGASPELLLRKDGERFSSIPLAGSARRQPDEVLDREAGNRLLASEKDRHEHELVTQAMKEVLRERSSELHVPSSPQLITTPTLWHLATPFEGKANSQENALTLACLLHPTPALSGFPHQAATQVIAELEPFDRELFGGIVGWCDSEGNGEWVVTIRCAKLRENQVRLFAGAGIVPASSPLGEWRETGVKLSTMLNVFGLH
How it was run: (§1)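 Isochorismate synthase EntC (His-tagged, pET28a, BL21(DE3)) at 75 nM, coupled to excess EntB (2 μM) and 2 units LDH. Read-out was NADH oxidation at 340 nm, 25 °C. Buffer: 50 mM triethanolamine pH 7.8, 1 mM MgCl2 (saturating), 100 μM NADH. Inhibitor ranged 10 μM–8 mM; chorismate ranged 0.5–5 KM. Ki versus chorismate came from initial rates.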

[4] = target: T3, Anthranilate synthase component 1 (Salmonella typhimurium (strain LT2 / SGSC1412 / ATCC 700720)) (UniProt P00898); assay: Mixed-type inhibition of Salmonella Typhimurium anthranilate synthase trpE expressed in Escherichia coli BL21(DE3) using chorismate as substrate by double reciprocal plot; conditions: Salmonella enterica subsp. enterica serovar Typhimurium
T3 sequence (whole entry): T1 sequence (P00898 whole entry)
How it was run: (§2)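 S. typhimurium anthranilate synthase partial complex (TrpE2TrpG2), 2.2 nM, in a fluorescence assay read at 390 nm emission, 313 nm excitation, 25 °C. Buffer: 100 mM phosphate pH 7.0, 20 mM L-glutamine, 5 mM MgCl2 (saturating). Reactions were started with enzyme. Inhibitor ranged 10 μM–8 mM; chorismate ranged 0.5–5 KM. Ki versus chorismate came from initial rates.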

[5] = target: T3, Anthranilate synthase component 1 (Salmonella typhimurium (strain LT2 / SGSC1412 / ATCC 700720)); assay: Competitive inhibition of Salmonella Typhimurium anthranilate synthase trpE expressed in Escherichia coli BL21(DE3) by double reciprocal plot in presence of cofactor Mg2+; conditions: Salmonella enterica subsp. enterica serovar Typhimurium
[6] = target: Aminodeoxychorismate synthase component 1 PabB (Escherichia coli K-12) (UniProt P05041); assay: Competitive inhibition of Escherichia coli K12 ADCS using chorismate as substrate by double reciprocal plot
[7] = target: Anthranilate synthase component 1 (Salmonella typhimurium (strain LT2 / SGSC1412 / ATCC 700720), UniProt P00898); assay: Inhibition of Salmonella Typhimurium anthranilate synthase trpE:trpD […] coexpressing stop codon in trpD gene for encoding aminotransferase activity by spectrophotometry for enzyme-substrate-inhibitor complex; design: species or system Salmonella enterica subsp. enterica serovar Typhimurium
[8] = target: T4, Isochorismate synthase EntC (Escherichia coli K-12) (UniProt P0AEJ2); assay: Noncompetitive inhibition of Escherichia coli K12 IS expressed in Escherichia coli BL21(DE3) by double reciprocal plot in presence of cofactor Mg2+
T4 sequence (whole entry): T2 sequence (P0AEJ2 whole entry)
How it was run: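 IS (75 nM) in an EntB/LDH coupled assay, with NADH loss read at 340 nm, 25 °C. Buffer: 50 mM triethanolamine pH 7.8, 100 μM NADH. Chorismate was held saturating at 200 μM while Mg2+ was varied 5–500 μM. Inhibitor ranged 10 μM–8 mM; the inhibition pattern came from initial rates.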

[9] = target: T4, Isochorismate synthase EntC (Escherichia coli K-12); assay: Competitive inhibition of Escherichia coli K12 IS expressed in Escherichia coli BL21(DE3) using chorismate as substrate by double reciprocal plot
How it was run: as §1

[10] = target: Aminodeoxychorismate synthase component 1 PabB (Escherichia coli K-12) (UniProt P05041); assay: Noncompetitive inhibition of Escherichia coli K12 ADCS using chorismate as substrate by double reciprocal plot
[11] = target: Aminodeoxychorismate synthase component 1 PabB (Escherichia coli K-12) (UniProt P05041); assay: Noncompetitive inhibition of Escherichia coli K12 ADCS by double reciprocal plot in presence of cofactor Mg2+
[12] = target: T3, Anthranilate synthase component 1 (Salmonella typhimurium (strain LT2 / SGSC1412 / ATCC 700720)); assay: Noncompetitive inhibition of Salmonella Typhimurium anthranilate synthase trpE expressed in Escherichia coli BL21(DE3) using chorismate as substrate by double reciprocal plot; conditions: Salmonella enterica subsp. enterica serovar Typhimurium
How it was run: as §2

Sequence of Aminodeoxychorismate synthase component 1 PabB (Escherichia coli K-12) (P05041 whole entry, looked up): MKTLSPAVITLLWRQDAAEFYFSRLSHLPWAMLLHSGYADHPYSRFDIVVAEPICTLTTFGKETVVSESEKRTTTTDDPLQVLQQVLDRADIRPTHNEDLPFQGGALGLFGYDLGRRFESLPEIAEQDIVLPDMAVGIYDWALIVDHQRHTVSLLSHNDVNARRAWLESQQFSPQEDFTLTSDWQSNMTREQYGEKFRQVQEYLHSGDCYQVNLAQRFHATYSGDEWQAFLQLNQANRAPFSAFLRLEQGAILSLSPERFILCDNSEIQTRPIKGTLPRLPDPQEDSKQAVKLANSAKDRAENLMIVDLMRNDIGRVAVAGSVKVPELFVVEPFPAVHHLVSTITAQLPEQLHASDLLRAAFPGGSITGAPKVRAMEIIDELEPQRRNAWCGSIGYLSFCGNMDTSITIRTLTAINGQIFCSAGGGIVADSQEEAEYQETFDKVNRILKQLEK

Activity [10]	Activity [11]	Activity [12]	Compound	Activity [1]	Ki [2]	Ki [3]	Activity [4]	Activity [5]	Activity [6]	Ki [7]	Activity [8]	Activity [9]
–	–	–	CC(C(=O)N[C@@H](CCCNC(=O)c1cccc(OCC(=O)O)c1)C(=O)NCCc1cccc2c1oc1c(CCC(N)=O)cccc12)c1ccc([N+](=O)[O-])cc1 (stereo not given in full)	Active	250 µM	190 µM	Active	Active	Active	110 µM	Active	Active
–	–	–	NC(=O)C1(NC(=O)[C@H](CCCNC(=O)c2cccc(OCC(=O)O)c2)NC(=O)c2ncccc2C(=O)c2ccccc2)CCCCC1	Active	490 µM	430 µM	Active	Active	Active	1080 µM	Active	Active
–	–	–	NC(=O)C1(NC(=O)[C@H](CCCNC(=O)c2cccc(OCC(=O)O)c2)NC(=O)c2ccc(Oc3ccccc3)cc2)CCS(=O)(=O)CC1	Active	570 µM	170 µM	Active	Active	Active	1020 µM	Active	Active
–	–	–	Cc1ccc(C(=O)N[C@@H](CCCNC(=O)c2cccc(OCC(=O)O)c2)C(=O)N[C@@H](Cc2ccc(C#N)cc2)C(N)=O)c([N+](=O)[O-])c1O	Active	28 µM	260 µM	Active	Active	Active	81 µM	Active	Active
Active	Active	Active	Cc1ccc(C(=O)N[C@@H](C)C(=O)N[C@@H](Cc2cccc(Cl)c2)C(N)=O)c([N+](=O)[O-])c1O	–	200 µM	500 µM	–	–	–	–	Active	Active
Active	Active	–	Cc1ccc(C(=O)N[C@@H](CCCCN)C(=O)N[C@@H](Cc2cccc(Cl)c2)C(N)=O)c([N+](=O)[O-])c1O	–	110 µM	790 µM	–	–	–	–	Active	Active
–	–	–	Cc1ccc(C(=O)N[C@@H](CCCCNC(=O)c2cccc(OCC(=O)O)c2)C(=O)N[C@@H](Cc2cccc(Cl)c2)C(N)=O)c([N+](=O)[O-])c1O	Active	20 µM	210 µM	Active	Active	Active	54 µM	Active	Active
–	–	–	O=C(O)COc1cccc(C(=O)O)c1	Active	210 µM	1300 µM	Active	Active	Active	550 µM	Active	Active
–	–	–	NC(=O)c1cccc(OCC(=O)O)c1	Active	760 µM	2600 µM	Active	Active	Active	2600 µM	Active	Active
–	–	–	Cc1ccc(C(=O)N[C@@H](CSCCCNC(=O)c2cccc(OCC(=O)O)c2)C(=O)N[C@@H](Cc2cccc(Cl)c2)C(N)=O)c([N+](=O)[O-])c1O	Active	96 µM	150 µM	Active	Active	Active	–	Active	Active
–	–	–	Cc1ccc(C(=O)N[C@@H](CCCNC(=O)c2cccc(OCC(=O)O)c2)C(=O)N[C@@H](Cc2cccc(Cl)c2)C(N)=O)c([N+](=O)[O-])c1O	–	41 µM	360 µM	–	Active	Active	–	Active	Active

Reference: ChEMBL document CHEMBL1157909, “Targeting multiple chorismate-utilizing enzymes with a single inhibitor: validation of a three-stage design” (J Med Chem, 2010)
